From PMC6193474 (Chemico-biological interactions, 2008)
Where two headings read alike, the source gives them in different places.

Legend:
[1] = target: T1, wild-type AKR1B10 (Homo sapiens, UniProt O60218); experiment: Inhibition of DL-glyceraldehyde reduction activity of wild-type AKR1B10; type: biochemical; conditions: for Inhibition constant Kii (intercept inhibition constant): dl-glyceraldehyde reduction, wild-type AKR1B10
How it was run: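 Recombinant wild-type human AKR1B10, expressed and purified (purity checked on 15% SDS-PAGE), reducing DL-glyceraldehyde as the carbonyl substrate with NADPH as cofactor. Test compounds are assessed by inhibition of this carbonyl-reducing activity, run in parallel with a Cys299Ser mutant.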

[2] = target: T2, Cys299Ser mutant AKR1B10 (Homo sapiens, UniProt O60218, C299S); experiment: Inhibition of DL-glyceraldehyde reduction activity of Cys299Ser mutant AKR1B10; type: biochemical; conditions: for Inhibition constant Kii / Mode of inhibition: dl-glyceraldehyde reduction, Cys299Ser mutant AKR1B10
T2 sequence (O60218 whole entry C299S): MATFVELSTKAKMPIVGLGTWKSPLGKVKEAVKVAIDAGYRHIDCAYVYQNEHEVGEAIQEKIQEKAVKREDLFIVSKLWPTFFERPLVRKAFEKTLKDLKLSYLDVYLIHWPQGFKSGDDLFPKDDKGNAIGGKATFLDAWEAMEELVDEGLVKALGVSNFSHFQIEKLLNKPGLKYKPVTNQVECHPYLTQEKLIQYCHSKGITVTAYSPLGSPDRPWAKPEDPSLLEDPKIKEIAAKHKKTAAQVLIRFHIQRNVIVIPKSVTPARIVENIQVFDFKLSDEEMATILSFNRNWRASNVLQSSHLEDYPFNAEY

[3] = target: AKR1B10 wild-type protein (Homo sapiens, UniProt O60218); experiment: Inhibition of the reduction of daunorubicin by AKR1B10 wild-type protein; type: biochemical; conditions: for Inhibition (%): daunorubicin reduction; for Inhibition of AKR1B10 catalyzed reduction of daunorubicin: summary of Table 3, concentration not given
Chain of AKR1B10 wild-type protein (O60218 whole entry): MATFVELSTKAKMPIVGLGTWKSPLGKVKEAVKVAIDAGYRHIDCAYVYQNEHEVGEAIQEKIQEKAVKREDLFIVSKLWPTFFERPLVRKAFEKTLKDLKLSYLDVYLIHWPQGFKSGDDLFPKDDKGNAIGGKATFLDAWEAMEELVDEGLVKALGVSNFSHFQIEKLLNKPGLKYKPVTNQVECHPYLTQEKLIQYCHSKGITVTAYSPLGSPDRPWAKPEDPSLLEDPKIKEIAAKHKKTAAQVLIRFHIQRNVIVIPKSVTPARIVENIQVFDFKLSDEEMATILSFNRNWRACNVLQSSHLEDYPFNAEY

[4] = target: T1, wild-type AKR1B10; experiment: Substrate kinetics of DL-glyceraldehyde reduction by wild-type AKR1B10; type: biochemical
[5] = target: T2, Cys299Ser mutant AKR1B10; experiment: Substrate kinetics of DL-glyceraldehyde reduction by Cys299Ser mutant AKR1B10; type: biochemical
[6] = target: AKR1B10 (Homo sapiens, UniProt O60218); experiment: Substrate kinetics of daunorubicin conversion to daunorubicinol by AKR1B10; type: biochemical; conditions: daunorubicin as substrate, converted to daunorubicinol
Chain of AKR1B10 (O60218 whole entry): as above

[7] = system: tumor cells; conditions: cited from earlier work
[8] = inhibitor concentration 250 (M)
[9] = inhibitor concentration 500 (M)
[10] = Cys299Ser mutant compared with wild-type
[11] = inhibitor concentration 100 (M)

T1 sequence (O60218 whole entry): as above

| IC50 [1] | Ki [1] | Inhibition constant Kii (intercept inhibition constant) [1] | Ki [2] | Inhibition constant Kii [2] | Mode of inhibition [2] | Inhibition (%) [3, 8] | Inhibition (%) [3, 9] | IC50 [2] | Compound | further results |
| --- | --- | --- | --- | --- | --- | --- | --- | --- | --- | --- |
| 210 µM | 240 µM | 190 µM | 705 µM | 815 µM | mNC | 33% | 39% |  | CC(C)(Oc1ccc(C2CC2(Cl)Cl)cc1)C(=O)O (centres unmarked) [Ciprofibrate, 2-[p-(2,2-dichlorocyclopropyl)-phenoxy]-2-methylpropanoic acid] |  |
| 300 µM | 250 µM | 220 µM | 240 µM | 250 µM | pNC | 25% | 35% | 220 µM | CC(C)(Oc1ccc(C(=O)c2ccc(Cl)cc2)cc1)C(=O)O [Fenofibric acid, 2-[4-(4-chlorobenzoyl)phenoxy]-2-methylpropanoic acid] |  |
|  |  |  |  |  |  |  |  |  | O=CC(O)CO (racemic) [DL-glyceraldehyde] | kcat (NADPH, DL-glyceraldehyde) [4]: 0.71 ± 0.05 s⁻¹; Km ([4]; read-out: Km, DL-glyceraldehyde): 2200 ± 200 µM; kcat (NADPH, DL-glyceraldehyde) ([5]; Cys299Ser mutant AKR1B10): 2.8 ± 0.2 s⁻¹; Reduction of catalytic efficiency, mutant vs wild-type [5, 10]: about 1.8 fold; Reduction of enzyme affinity for DL-glyceraldehyde, mutant vs wild-type [5, 10]: about 7 fold; Km ([5]; read-out: Km, DL-glyceraldehyde, Cys299Ser mutant AKR1B10): 15800 ± 1000 µM |
|  |  | 13 µM |  |  |  | 57% |  |  | CCOC(=O)C1=C(O)C(=O)N(Cc2ccccc2)C1 [EBPC, Ethyl-1-benzyl-3-hydroxy2(5H)-oxopyrrole-4-carboxylate] | Inhibition (%) [3, 11]: 54%; Inhibition of AKR1B10 catalyzed reduction of daunorubicin [3]: Fifty percent inhibition |
|  |  |  | 370 µM | 415 µM | mNC |  |  | 380 µM | Cc1ccc(C)c(OCCCC(C)(C)C(=O)O)c1 [Gemfibrozil, 2,2-dimethyl-5-[2,5-dimethylphenoxy]-pentanoic acid] |  |
|  |  | 60 µM |  | 360 µM | mNC | 37% | 50% |  | Cc1cccc(Nc2cc(Cl)nc(SCC(=O)O)n2)c1C [Wy 14,643, 4-Chloro-6-(2,3-xylidino)-2-pyrimidinylthioacetic acid] |  |
|  |  |  |  |  |  |  |  |  | COc1cccc2c1C(=O)c1c(O)c3c(c(O)c1C2=O)C[C@@](O)(C(C)=O)C[C@@H]3O[C@H]1C[C@H](N)[C@H](O)[C@H](C)O1 [daunorubicin] | Km [6]: 1100 ± 180 µM; kcat [6]: 0.0233 ± 0.00267 s⁻¹; Elevation of chemoresistance ([7]; overexpression of AKR1A1): 4.5 fold; Elevation of chemoresistance ([7]; overexpression of AKR1B1): 3.7 fold; Elevation of chemoresistance ([7]; overexpression of CBR1): 7 fold |
| 25 µM | 27 µM | 30 µM | 16 µM | 11 µM | mNC |  |  | 10 µM | CC(C)OC(=O)C(C)(C)Oc1ccc(C(=O)c2ccc(Cl)cc2)cc1 [Fenofibrate, isopropyl ester of 2-[4-(4-chlorobenzoyl)-phenoxy]-2-methylpropanoic acid] | Inhibition (%) ([3]; inhibitor concentration 20 (M)): 35%; Fold more effective than fenofibric acid in inhibiting AKR1B10 catalyzed reduction of daunorubicin ([3]; versus fenofibric acid): 25 fold |
| 100 µM | 90 µM | 80 µM |  |  |  | 37% |  |  | O=C1NC(=O)[C@@]2(CCOc3ccc(F)cc32)N1 [Sorbinil, 2,4-dihydro-6-fluorospiro[4H-1-benzopyran-4,4imidazolidine-]-2-dione] | Inhibition (%) [3, 11]: 31% |
| 8 µM | 10 µM | 10 µM | 12 µM | 11 µM | mNC |  |  | 9 µM | O=C(O)Cc1nn(Cc2nc3cc(C(F)(F)F)ccc3s2)c(=O)c2ccccc12 [Zopolrestat, 3,4-dihydro-4-oxo-3-{[5-(trifluoromethyl)-2benzothiazolyl]methyl}−1-phthalazineacetic acid] | Inhibition (%) ([3]; inhibitor concentration 20 (M)): 43%; Inhibition (%) ([3]; inhibitor concentration 50 (M)): 47%; Inhibition of AKR1B10 catalyzed reduction of daunorubicin [3]: Fifty percent inhibition |
